Calls of active or inactive are those of the source.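 How the source made its calls, unless noted: active means fluorescence slope after compound addition differing from the mean of all screened samples at 99.7% confidence, in either direction; inactive means the rest.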

Assay [1] in a line: inhibitors of TNFa-induced NFkB p65 translocation, primary screen, imaging, HUVEC, MLSMR starter and 10KST1 sets (AID 438;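 active means inhibition above 20% together with a positive visual image hit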;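 further: compound added about 3h40 before a 20 min TNFalpha stimulation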;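 on inhibition: signal is the nuclear over cytoplasmic p65 intensity ratio per well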). Particulars: HUVEC TNFa-induced p65 nuclear translocation; cell count: measured here: nuclei count (cytotoxicity indicator), at 2.08 µM; inhibition: at 2 µM, stronger effect = higher value, 0% TNFa-plus-vehicle, 100% no-TNFa wells.
The nature of assay [2]: inhibitors of E-selectin induction by TNFa, primary screen, imaging, HUVEC, immunofluorescence, MLSMR starter and 10KST1 sets (AID 487;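 active means visually confirmed hit in the image check and inhibition above 20%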;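 on inhibition: signal is fraction of cell area covered by stained E-selectin grains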;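 on nuclei count: 100% = median nuclei count of all wells on the same plate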). Particulars: HUVEC TNFalpha-induced E-selectin immunofluorescence imaging, at 2 µM; inhibition: stronger effect = higher value; nuclei count: measured here: cell number, toxicity.
Assay [3] can be described thus: DUSP6 inhibitors restoring Erk phosphorylation by chemical complementation, primary imaging in DUSP6-transfected HeLa (AID 609;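 active means compounds giving at least 50% inhibition in the cell-based MKP-3 phosphatase rescue imaging test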;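 on inhibition: phospho-Erk level distribution per well compared with pooled transfected vehicle control wells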). Particulars: HeLa MKP-3 transfected, phospho-Erk imaging KS statistic, at 10 µM, cells stimulated with TPA for 15 min.
Assay [4] addresses Dual specificity protein phosphatase 6 (Homo sapiens) (UniProt Q16828). Described as above. Particulars: HeLa MKP-3 transfected, phospho-Erk imaging KS statistic; at 10 µM; stronger effect = higher value; cells stimulated with TPA for 15 min.
Assay [5] concerns the target Voltage-gated potassium channel subunit beta-2 (Rattus norvegicus) (UniProt P62483). The assay can be described thus: KvBeta enzyme negative modulators, primary screen, biochemical, NADPH fluorescence (AID 622;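 active means fluorescence slope higher than the sample average by over 3 SD, cut at about -0.22 in these data, passing the limit was not always enough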;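 further: slope of raw intensity against log time taken from 70 to 1610 s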). Particulars: recombinant KvBeta, 4-cyanobenzaldehyde reduction, at 10 µM, stronger effect = higher value.
For assay [6] the target is unchanged. The assay can be described thus: KvBeta positive modulators, primary screen, biochemical, NADPH fluorescence (AID 623;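 active means NADPH fluorescence slope more negative than the mean of all samples by about 3 SD, 99.7% confidence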;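 further: fluorescence intensity change per second fitted from 20 to 320 s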). Particulars: Recombinant KvBeta, NADPH fluorescence decrease slope, 10 min; at 10 µM; stronger effect = lower value.
The target of assay [7] is Alpha-2C adrenergic receptor (Homo sapiens) (UniProt P18825). The assay can be described thus: modulators of alpha2C/GIRK thallium flux, primary screen, cell-based, HEK293 alpha2C/GIRK1/2 (AID 624).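 Further: slope of fluorescence ratio to pre-addition baseline per second over 15 to 24 s.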 Particulars: thallium flux BTC fluorescence, at 10 µM, actives lie on both sides.
A short description of assay [8]: inhibitors of larval lipid processing in zebrafish, primary screen, whole organism, PED6 fluorescence, gall bladder and intestine (AID 686;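 active means a full or partial loss of lipid-probe fluorescence in the fish gall bladder, intestine or both, judged by eye; inactive means no fluorescence loss, or compound toxic to the fish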;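 further: larvae 5 to 7 days old with five fish per well; signal comes from phospholipase A2 cleavage of quenched PED6 carried via bile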). Particulars: Zebrafish larvae PED6 lipid processing, fluorescence scoring; screened at 20 µM (by protocol). In outline: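 Incubation: overnight exposure of larvae to compound plus PED6 / Test system: live zebrafish larvae aged 5-7 days, whole organism / Amount: 5 larvae per well / Read-out basis: visual per-well fluorescence inhibition score / Signal: visual fluorescence microscopy scoring of gall bladder, gut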

A short description of assay [9]: inhibitors of Chlamydomonas gravitaxis, primary screen, whole organism, Chlamydomonas reinhardtii, WT vs cilia-less mutant, absorbance, 96-well (AID 463189;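 active means inhibition at or above 50% relative to wild type and mutant plate controls; inactive means inhibition below 50%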;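 further: 0% = wild type cc124 cells in DMSO and 100% = ciliumless bld1 mutant cells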). The conditions noted are these: OD600 absorbance, 2 days, at 10 µM, stronger effect = higher value.
Setting [10] is: measured here: cell density z-score.
Setting [11] is: measured here: nuclear c-Myc green intensity z-score.
The mark [12] stands for this setting: measured here: nuclear pErk red intensity z-score, stronger effect = higher value.

Alpha-2C adrenergic receptor (Homo sapiens), sequence (P18825 whole entry, looked up): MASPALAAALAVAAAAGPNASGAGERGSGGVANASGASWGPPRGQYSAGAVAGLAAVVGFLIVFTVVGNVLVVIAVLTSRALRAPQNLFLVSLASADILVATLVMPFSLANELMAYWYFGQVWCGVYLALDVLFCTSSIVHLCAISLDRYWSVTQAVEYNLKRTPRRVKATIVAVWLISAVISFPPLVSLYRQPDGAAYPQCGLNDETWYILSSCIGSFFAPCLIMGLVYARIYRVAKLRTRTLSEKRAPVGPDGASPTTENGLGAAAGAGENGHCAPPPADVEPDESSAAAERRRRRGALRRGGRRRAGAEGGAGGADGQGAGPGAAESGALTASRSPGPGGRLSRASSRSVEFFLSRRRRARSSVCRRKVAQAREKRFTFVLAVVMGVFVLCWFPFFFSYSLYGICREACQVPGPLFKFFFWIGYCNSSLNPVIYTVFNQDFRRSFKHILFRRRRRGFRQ
Voltage-gated potassium channel subunit beta-2 (Rattus norvegicus), sequence (P62483 whole entry, looked up): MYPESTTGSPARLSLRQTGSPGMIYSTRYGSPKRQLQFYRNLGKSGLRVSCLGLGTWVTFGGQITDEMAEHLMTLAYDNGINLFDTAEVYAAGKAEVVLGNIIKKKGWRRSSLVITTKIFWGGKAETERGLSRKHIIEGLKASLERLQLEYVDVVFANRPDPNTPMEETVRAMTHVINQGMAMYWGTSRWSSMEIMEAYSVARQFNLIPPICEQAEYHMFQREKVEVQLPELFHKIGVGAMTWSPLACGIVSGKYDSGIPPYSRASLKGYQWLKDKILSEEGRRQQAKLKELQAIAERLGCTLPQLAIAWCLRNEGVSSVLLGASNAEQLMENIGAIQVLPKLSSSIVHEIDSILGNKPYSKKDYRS
Dual specificity protein phosphatase 6 (Homo sapiens), sequence (Q16828 whole entry, looked up): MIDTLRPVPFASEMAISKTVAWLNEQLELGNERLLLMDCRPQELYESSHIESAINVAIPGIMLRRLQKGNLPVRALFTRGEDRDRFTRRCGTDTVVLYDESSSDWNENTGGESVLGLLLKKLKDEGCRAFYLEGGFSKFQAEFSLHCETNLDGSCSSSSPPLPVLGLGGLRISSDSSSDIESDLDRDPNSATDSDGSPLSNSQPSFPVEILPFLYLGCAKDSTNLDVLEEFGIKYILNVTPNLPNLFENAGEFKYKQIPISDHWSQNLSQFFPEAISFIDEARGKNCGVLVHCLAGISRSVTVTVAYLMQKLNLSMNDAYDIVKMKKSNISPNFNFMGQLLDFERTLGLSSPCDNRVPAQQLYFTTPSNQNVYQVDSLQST

Usually inhibition stands for the change of the read-out against control, counted positive when it falls. Turning to `CCCCOC(=O)CSC1=C(C#N)C(c2ccccc2OC)C(C#N)C(=O)N1` (configuration not stated), the cell count in assay [1] is 504. Also, the inhibition was -3% (inactive) in assay [1], -46% (inactive) in [2], 9.39% (inactive) in assay [4] and -21.1% (inactive) in assay [9]. Moreover, the nuclei count in assay [2] was 116%. Further, the figures for the z-score in [3] (setting [10]), in assay [3] (setting [11]) and in [3] (setting [12]) were -0.706, 0.338 and 1.09, respectively. The fluorescence slope in assay [5] was -0.481 (inactive). Moreover, the NADPH fluorescence slope in [6] was -0.000165 (inactive). Also, the slope in assay [7] was 0.00464 (inactive). Besides, the molecule was classed as inactive in assay [8].
With `CCCOc1ccc(C2NC(=O)NC2=O)cc1` (configuration not stated), the cell count in assay [1] was 614. Further, the inhibition in [1] is -8% (inactive); in [2] it was -260% (inactive); in [4], -0.159% (inactive); in assay [9], -17% (inactive). In assay [2], the nuclei count worked out at 113%. The z-score was -0.563 in assay [3] (setting [10]), 1.62 in [3] (setting [11]) and 0.505 in [3] (setting [12]). The fluorescence slope in assay [5] is -0.511 (inactive). The NADPH fluorescence slope in assay [6] was -7.1e-05 (inactive). Also, the slope in assay [7] is 0.00583 (inactive). For the same molecule, the molecule was classed as inactive in [8].
As to `CCOC(=O)c1nc(N)c(C(=O)OCC)[nH]1`, in [1], the cell count came to 405. For the same molecule, the inhibition in [1] is 11.5% (inactive); in [2] it was -32.3% (inactive); in [4] it was 18.2% (inactive); in assay [9], -16% (inactive). In [2], this molecule registered a nuclei count of 94.7%. Besides, the z-score in assay [3] (setting [10]) was -0.517; in [3] (setting [11]), 1.59; in [3] (setting [12]), -0.341. Moreover, the fluorescence slope in [5] was -0.47 (inactive). Further, the NADPH fluorescence slope in assay [6] is -7.9e-05 (inactive). The slope in assay [7] is 0.00468 (inactive). In addition, the call in [8] was inactive.
Consider `COc1ccc(N(CN2C(=O)C3C4C=CC(C4)C3C2=O)C(=O)c2ccco2)cc1` (configuration not stated), for which the cell count in assay [1] stood at 541. The inhibition is 2.9% (inactive) in assay [1], -74.9% (inactive) in assay [2], 1.6e-07% (inactive) in assay [4] and -8.45% (inactive) in [9]. This molecule gave a nuclei count in [2] of 117%. Moreover, the z-score was -1.56 in assay [3] (setting [10]), 1.43 in [3] (setting [11]) and 1.11 in assay [3] (setting [12]). Besides, the fluorescence slope in assay [5] is -0.58 (inactive). Besides, the NADPH fluorescence slope in [6] was -3.5e-05 (inactive). Further, the slope in assay [7] was 0.00619 (inactive). In addition, in assay [8], the molecule was classed as inactive.
As to `C=C(C)CN1CCN(c2c(CCC#N)c(C)c(C#N)c3nc4ccccc4n23)CC1`, the cell count in assay [1] turned out to be 553. Moreover, the inhibition in [1] was -17.5% (inactive); in assay [2], -77% (inactive); in assay [4], -4.27% (inactive); in assay [9] it was 17.9% (inactive). This molecule yielded a nuclei count in assay [2] of 159%. Besides, the z-score in assay [3] (setting [10]) was -0.509; in assay [3] (setting [11]), -0.729; in assay [3] (setting [12]), -0.345. Also, in assay [5], the fluorescence slope was -0.00664 (inactive). The NADPH fluorescence slope in assay [6] was -2.3e-06 (inactive). For the same molecule, the slope in assay [7] is 0.00756 (inactive). The molecule was called inactive in assay [8].
`CCOc1ccc(C2C(C(=O)c3ccc(C)o3)=C(O)C(=O)N2CCCN(CC)CC)cc1` (configuration not stated): in assay [1], the cell count turned out to be 518. In addition, the inhibition in assay [1] was -20.5% (inactive); in assay [2], -72.6% (inactive); in assay [4], -2.47% (inactive); in [9], 0.749% (inactive). In assay [2], this molecule returned a nuclei count of 151%. Also, the z-score is 1.15 in assay [3] (setting [10]), -0.0565 in assay [3] (setting [11]) and 0.452 in assay [3] (setting [12]). Besides, the fluorescence slope in assay [5] is -0.509 (inactive). In addition, the NADPH fluorescence slope in assay [6] was -3.9e-05 (inactive). Further, the slope in assay [7] is 0.00538 (inactive). Moreover, the call in [8] was inactive.
As for `Cc1cc(C)n(CC(=O)n2nc(C)cc2C)n1`, in assay [1], the cell count came to 519. The inhibition was -6.2% (inactive) in [1], -24.6% (inactive) in [2], 5.95% (inactive) in [4] and 15% (inactive) in assay [9]. Also, in assay [2], the nuclei count was determined as 81.7%. The z-score came to 0.222 in assay [3] (setting [10]), 0.17 in [3] (setting [11]) and 0.394 in assay [3] (setting [12]). In [5], the fluorescence slope was -0.492 (inactive). The NADPH fluorescence slope in assay [6] is -2.9e-05 (inactive). In addition, the slope in [7] is 0.00514 (inactive). For the same molecule, the result in assay [8] was inactive.
Take `COc1cc(=O)n2c(-c3ccccc3)csc2n1`: the cell count in assay [1] stood at 628. Besides, the inhibition is 0% (inactive) in assay [1], -58.9% (inactive) in assay [2], 13.2% (inactive) in assay [4] and 5.32% (inactive) in assay [9]. This molecule registered a nuclei count in assay [2] of 153%. Besides, the z-score in assay [3] (setting [10]) is -1.46; in assay [3] (setting [11]), 1.4; in [3] (setting [12]), 0.777. The fluorescence slope in [5] is -0.465 (inactive). In addition, in assay [6], the NADPH fluorescence slope is -0.000258 (inactive). Besides, the slope in [7] is 0.00547 (inactive). The molecule was called inactive in [8].
In the case of `CC1(C)Cc2c(sc3nc4n(c(=N)c23)CCCCC4)CO1`, the cell count in [1] worked out at 637. In addition, the inhibition is -5.2% (inactive) in assay [1], 57.2% (inactive) in assay [2], -7.28% (inactive) in assay [4] and -1.35% (inactive) in assay [9]. In assay [2], the nuclei count is 169%. The z-score in [3] (setting [10]) was -0.678; in assay [3] (setting [11]), 2.31; in assay [3] (setting [12]) it was -0.487. In addition, the fluorescence slope in [5] was -0.414 (inactive). Besides, the NADPH fluorescence slope in assay [6] is -4.7e-05 (inactive). In assay [7], the slope was 0.00482 (inactive). The molecule was called inactive in assay [8].
Take `CC(C)C1Cc2c(sc3c2c(=O)n(-c2ccccc2)c2nncn32)CO1` (configuration not stated): the cell count in assay [1] turned out to be 603. The inhibition in [1] was -21.3% (inactive); in [2], -90.9% (inactive); in assay [4], 3.56% (inactive); in assay [9] it was -0.205% (inactive). In assay [2], this molecule returned a nuclei count of 179%. The z-score in assay [3] (setting [10]) was -0.575; in assay [3] (setting [11]), -0.884; in assay [3] (setting [12]), 1.06. In addition, the fluorescence slope in [5] was -0.379 (inactive). In addition, in assay [6], the NADPH fluorescence slope was -5.4e-05 (inactive). The slope in [7] is 0.00589 (inactive). In addition, in [8], the result was inactive.
For `Cc1cccc2c1NC(C)CC2C` (configuration not stated), the cell count in assay [1] is 424. For the same molecule, the inhibition in assay [1] is -23.2% (inactive); in [2], -291% (inactive); in assay [4], 7.7% (inactive); in [9], 5.59% (inactive). Also, in assay [2], the nuclei count was 187%. For the same molecule, the figures for the z-score in [3] (setting [10]), in assay [3] (setting [11]) and in assay [3] (setting [12]) were 1.31, -0.632 and -0.589, respectively. Besides, the fluorescence slope in assay [5] is -0.292 (inactive). Moreover, the NADPH fluorescence slope in assay [6] was -6.6e-06 (inactive). Moreover, the slope in assay [7] is 0.00419 (inactive). Moreover, in assay [8], the outcome is “active; weak signal in gallbladder and intestine”.
Turning to `C1CCCN(CCCCN2CCCCCC2)CC1`, in assay [1], the cell count stood at 575. Moreover, the inhibition in [1] is -1.5% (inactive); in assay [2], -211% (inactive); in [4] it was -5.89% (inactive); in assay [9], -11.5% (inactive). For the same molecule, in [2], the nuclei count turned out to be 129%. For the same molecule, the z-score is -2.5 in assay [3] (setting [10]), 1.44 in assay [3] (setting [11]) and -0.0614 in [3] (setting [12]). The fluorescence slope in assay [5] was -0.456 (inactive). For the same molecule, the NADPH fluorescence slope in [6] is -0.000347 (inactive). Moreover, the slope in assay [7] was 0.00726 (inactive). For the same molecule, the molecule was classed as inactive in [8].
In the case of `CCOC(=O)C1=C(CSc2nc3c(cc2C#N)CCC3)OC(N)=C(C#N)C1c1ccccc1` (configuration not stated), the cell count in [1] is 514. The inhibition was -16.1% (inactive) in assay [1], -90.1% (inactive) in [2], -0.674% (inactive) in [4] and 5.98% (inactive) in assay [9]. For the same molecule, the nuclei count in assay [2] came to 118%. Also, the figures for the z-score in assay [3] (setting [10]), in [3] (setting [11]) and in [3] (setting [12]) were -0.196, 0.0665 and -0.283, respectively. In addition, in assay [5], the fluorescence slope is -0.426 (inactive). Further, the NADPH fluorescence slope in [6] was 5.2e-06 (inactive). In addition, in [7], the slope is 0.00558 (inactive). Also, the result in [8] was inactive.
Regarding `CCOc1ccc(CC2CC(=O)NC2=O)cc1` (configuration not stated), in [1], the cell count worked out at 622. In addition, the inhibition is 2.8% (inactive) in assay [1], -113% (inactive) in [2], -0.159% (inactive) in [4] and 9.39% (inactive) in assay [9]. In [2], this molecule returned a nuclei count of 185%. Moreover, the results for the z-score in assay [3] (setting [10]), in assay [3] (setting [11]) and in [3] (setting [12]) were -0.992, -0.148 and 1.17, respectively. Further, in [5], the fluorescence slope was -0.484 (inactive). Besides, the NADPH fluorescence slope in assay [6] is -9.9e-05 (inactive). Further, in [7], the slope is 0.00492 (inactive). Also, in [8], the molecule was called inactive.
